Measured values as given in ChEMBL document CHEMBL1132383, “Cardioselective antiischemic ATP-sensitive potassium channel (K(ATP)) openers. 6. Effect of modifications at C6 of benzopyranyl cyanoguanidines” (J Med Chem, 1999).

Tests used:
Type in all cases: functional
Rattus norvegicus [1] = organism: Rattus norvegicus; experiment: Antiischemic potency by measurement of increase in time to contracture in globally ischemic isolated perfused rat hearts
In short: (§1)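 Isolated rat hearts, perfused and then subjected to global ischemia. Activity is read as the lengthening of time to onset of ischemic contracture. Compounds were first tested at 10 μM. EC25 for increasing time to contracture was then determined.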

[2] = Ratio of Antiischemic potency to vasorelaxant potency.
In short: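 Selectivity is calculated as the EC25 for lengthening time to contracture in globally ischemic isolated rat hearts divided by the IC50 for relaxing methoxamine-contracted rat aorta.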

Rattus norvegicus [3] = organism: Rattus norvegicus; experiment: In vitro relaxation of rat aorta precontracted with methoxamine.
In short: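 Rat aortic rings precontracted with methoxamine. IC50 is the concentration giving relaxation, reported as the mean of n = 4 or more.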

Rattus norvegicus [4] = organism: Rattus norvegicus; experiment: Antiischemic potency by measurement of increase in time to contracture in globally ischemic isolated perfused rat hearts at 1 uM.
In short: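 Isolated perfused rat hearts under global ischemia, compound present at 1 μM. Cardioprotection is read as the increase in time to onset of ischemic contracture.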

Rattus norvegicus [5] = organism: Rattus norvegicus; experiment: Antiischemic potency by measurement of increase in time to contracture in globally ischemic isolated perfused rat hearts.; in short: as §1

Row | SMILES | IC50 (Rattus norvegicus [3]) [nM] | EC25 (Rattus norvegicus [1]) [nM] | Ratio [2] | Activity (Rattus norvegicus [4]) [%] | EC25 (Rattus norvegicus [5]) [nM]
1 | CCN(CC(F)(F)F)S(=O)(=O)c1ccc2c(c1)[C@@H](/N=C(\NC#N)Nc1ccc(Cl)cc1)[C@H](O)C(C)(C)O2 | – | 260 | – | – | –
2 | CCN(CC)S(=O)(=O)c1ccc2c(c1)[C@@H](/N=C(\NC#N)Nc1ccc(Cl)cc1)[C@H](O)C(C)(C)O2 | 1100 | 300 | 0.27 | – | –
3 | CC1(C)Oc2ccc(S(=O)(=O)N3CCCC(Cc4ccccc4)C3)cc2[C@@H](/N=C(\NC#N)Nc2ccc(Cl)cc2)[C@@H]1O (some centres undefined) | – | 1100 | – | – | –
4 | CC1(C)Oc2ccc(C#N)cc2[C@@H](N2CCCC2=O)[C@@H]1O [CROMAKALIM] | – | 8900 | 278 | – | –
5 | CC1CCN(S(=O)(=O)c2ccc3c(c2)[C@@H](/N=C(\NC#N)Nc2ccc(Cl)cc2)[C@H](O)C(C)(C)O3)CC1 | – | 650 | – | – | –
6 | CC1(C)Oc2ccc(C#N)cc2[C@@H](/N=C(\NC#N)Nc2ccc(Cl)cc2)[C@@H]1O | – | 2500 | 1.4 | – | –
7 | C=C(c1ccccc1)c1ccc2c(c1)[C@@H](/N=C(\NC#N)Nc1ccc(Cl)cc1)[C@H](O)C(C)(C)O2 | 10700 | – | – | 3 | –
8 | CC1(C)Oc2ccc(C#N)cc2[C@H](N(Cc2ncc[nH]2)c2ccc(Cl)cc2)[C@H]1O [BMS-191095] | > 30000 | 1400 | < 0.05 | – | –
9 | CC(C)CN(C)S(=O)(=O)c1ccc2c(c1)[C@@H](/N=C(\NC#N)Nc1ccc(Cl)cc1)[C@H](O)C(C)(C)O2 | – | 250 | – | – | –
10 | CC1(C)Oc2ccc(S(=O)(=O)N3CCCC3)cc2[C@@H](/N=C(\NC#N)Nc2ccc(Cl)cc2)[C@@H]1O | – | – | – | – | 330
11 | CC1(C)Oc2ccc(S(N)(=O)=O)cc2[C@@H](/N=C(\NC#N)Nc2ccc(Cl)cc2)[C@@H]1O | 41300 | >10000 | – | – | –
12 | CC(C)(C)C(=O)c1ccc2c(c1)[C@@H](/N=C(\NC#N)Nc1ccc(Cl)cc1)[C@H](O)C(C)(C)O2 | 5400 | 1800 | 0.33 | – | –
13 | CC1(C)Oc2ccc(S(=O)(=O)NC3CCCCC3)cc2[C@@H](/N=C(\NC#N)Nc2ccc(Cl)cc2)[C@@H]1O | 11700 | 2200 | 0.19 | – | –
14 | CC1(C)Oc2ccc(S(=O)(=O)N3CCCCCC3)cc2[C@@H](/N=C(\NC#N)Nc2ccc(Cl)cc2)[C@@H]1O | – | 600 | – | – | –
15 | CC(C)N(C(C)C)S(=O)(=O)c1ccc2c(c1)[C@@H](/N=C(\NC#N)Nc1ccc(Cl)cc1)[C@H](O)C(C)(C)O2 | – | 240 | – | – | –
16 | CC(C)CN(CC(C)C)S(=O)(=O)c1ccc2c(c1)[C@@H](/N=C(\NC#N)Nc1ccc(Cl)cc1)[C@H](O)C(C)(C)O2 | 9400 | 40 | 0.004 | – | –
17 | CC1(C)Oc2ccc(C(=O)Nc3ccccc3)cc2[C@@H](/N=C(\NC#N)Nc2ccc(Cl)cc2)[C@@H]1O | > 100000 | >10000 | – | – | –

Continued, in another order:

Row | IC50 (Rattus norvegicus [3]) [nM] | SMILES | EC25 (Rattus norvegicus [1]) [nM] | Ratio [2] | Activity (Rattus norvegicus [4]) [%] | EC25 (Rattus norvegicus [5]) [nM]
18 | 6800 | CC1(C)Oc2ccc(C(=O)Cc3ccccc3)cc2[C@@H](/N=C(\NC#N)Nc2ccc(Cl)cc2)[C@@H]1O | 400 | 0.06 | – | –
19 | 10000 | CC1(C)Oc2ccc(Cc3ccccc3)cc2[C@@H](/N=C(\NC#N)Nc2ccc(Cl)cc2)[C@@H]1O | 11100 | 1.1 | – | –
20 | 3100 | CC1(C)Oc2ccc(S(=O)(=O)N3CCOCC3)cc2[C@@H](/N=C(\NC#N)Nc2ccc(Cl)cc2)[C@@H]1O | 1000 | 0.32 | – | –
21 | 44100 | COP(=O)(c1ccccc1)c1ccc2c(c1)[C@@H](/N=C(\NC#N)Nc1ccc(Cl)cc1)[C@H](O)C(C)(C)O2 (some centres undefined) | 2400 | 0.05 | – | –
22 | 500 | CC1(C)Oc2ccc(S(=O)(=O)c3ccccc3)cc2[C@@H](/N=C(\NC#N)Nc2ccc(Cl)cc2)[C@@H]1O | 800 | 1.6 | – | –
23 | 32100 | CC1CC(C)CN(S(=O)(=O)c2ccc3c(c2)[C@@H](/N=C(\NC#N)Nc2ccc(Cl)cc2)[C@H](O)C(C)(C)O3)C1 (some centres undefined) | 230 | 0.007 | – | –
24 | 3300 | CC1(C)Oc2ccc(S(=O)(=O)Nc3ccccc3)cc2[C@@H](/N=C(\NC#N)Nc2ccc(Cl)cc2)[C@@H]1O | 1900 | 0.6 | – | –
25 | 500 | C[C@@H]1CCC[C@H](C)N1S(=O)(=O)c1ccc2c(c1)[C@@H](/N=C(\NC#N)Nc1ccc(Cl)cc1)[C@H](O)C(C)(C)O2 | 340 | 0.68 | – | –
26 | 7100 | CC1(C)Oc2ccc(C(=O)c3ccccc3)cc2[C@@H](/N=C(\NC#N)Nc2ccc(Cl)cc2)[C@@H]1O | 900 | 0.13 | – | –
27 | > 30000 | CC1(C)Oc2ccc(S(=O)(=O)N3CCC(Cc4ccccc4)CC3)cc2[C@@H](/N=C(\NC#N)Nc2ccc(Cl)cc2)[C@@H]1O | 940 | – | – | –
28 | 1900 | CC1(C)Oc2ccc(S(=O)(=O)N3CCCCC3)cc2[C@@H](/N=C(\NC#N)Nc2ccc(Cl)cc2)[C@@H]1O | 270 | 0.14 | – | –
